Source: PubChem (several laboratories)
DNA FID counter: displaces DNA intercalator in HCV helicase counter-screen | AID 1845 | 290,000 compounds, 0.17% hits | inhibition, % at 7.9 µM | DNA fluorescent intercalator displacement, fluorescence; in the data active = inhibition above about 37%;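 also: 0% = vehicle and 100% = reference compound; higher means more ethidium bromide displaced from hairpin DNA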
ZTA counter: ZTA (EBV) inhibition in EBNA-1 counter-screen | P03206 | ZTA-DNA binding, fluorescence polarization | inhibition, % at 11 µM | 320,000 compounds, 0.15% hits; in the data active = inhibition above about 33%
Target sequence (P03206 whole entry, looked up): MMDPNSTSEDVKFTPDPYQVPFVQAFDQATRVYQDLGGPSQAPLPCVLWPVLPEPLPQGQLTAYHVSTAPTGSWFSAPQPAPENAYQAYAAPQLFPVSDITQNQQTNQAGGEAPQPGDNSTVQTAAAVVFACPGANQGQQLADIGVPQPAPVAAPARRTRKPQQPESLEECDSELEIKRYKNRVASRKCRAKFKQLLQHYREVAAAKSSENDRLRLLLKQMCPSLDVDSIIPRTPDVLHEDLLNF
NS3 helicase inh: inhibitors of Hepatitis C virus NS3 helicase; NS3 helicase DNA unwinding, Cy5 molecular beacon fluorescence; inhibition, % at 10.9 µM; 290,000 compounds, 0.56% hits;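 active = inhibition above the mean of all tested compounds plus 3 SD, set per campaign, cut at about 35% in these data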;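 also: 0% = DMSO wells and 100% = thioflavine S control wells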
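System: Hepatitis C virus NS3 helicase domain fragment enzyme | Reagent: Annealed dual-labelled DNA beacon duplex, ATP-started | Compound dosing: 10.9 µM single point, 0.8% DMSO | Incubation: 1 h reaction at 25 °C, ATP-initiated | Technique: Cy5 fluorescence | Evaluation: Percent inhibition from t60/t0 fluorescence ratio | Benchmarks: Low DMSO, high thioflavine S at 110 µM | Replication: Singlicate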
EBNA-1 inhibitor: blocks EBNA-1 binding to DNA; AID 1950; EBNA-1 DNA binding, fluorescence polarization; 300,000 compounds, 0.34% hits; inhibition, % at 14.8 µM; in the data active = inhibition above about 28%
FGF22 binding: shifts melting point of recombinant human FGF22; recombinant FGF22 thermal shift, SYPRO orange fluorescence; percent of sucrose octasulfate shift, DMSO zero; activity (Tm shift, normalised), % at 9.99 µM; 340,000 compounds, 1.5% hits;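 active = mean Tm shift, scaled 0 neutral to 100 positive control, at about 1.3% or above, every replicate too, limit read from the data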
Target sequence (Q9HCT0 whole entry, looked up): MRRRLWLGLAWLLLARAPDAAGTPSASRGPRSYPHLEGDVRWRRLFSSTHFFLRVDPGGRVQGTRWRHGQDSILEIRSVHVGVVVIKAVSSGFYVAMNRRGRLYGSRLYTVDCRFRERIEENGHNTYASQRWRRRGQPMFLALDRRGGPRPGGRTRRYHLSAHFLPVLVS
NR3A LBD binder: modulators (binders) of human NR3A ligand-binding domain. NR3A LBD differential scanning fluorimetry, Tm shift; 0% = protein alone, 100% = glycine-bound protein. Tm shift relative to glycine control, % at 25 µM. 340,000 compounds, 2.5% hits;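 active = melting temperature shift of at least 10% of the positive control shift, at one fixed dose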
Starred values were filed as active, the others as inactive; x = not tested or not shown. An excerpt weighted towards active compounds, which were near 3.6% of everything screened.

SMILES | DNA FID counter | ZTA counter | NS3 helicase inh | EBNA-1 inhibitor | FGF22 binding | NR3A LBD binder
O=C(CSc1nc2[nH]c(=O)cc(O)c2s1)Nc1ccc(Cl)c(C(F)(F)F)c1 | x | -20 | x | x | 1 | 12*
CO[C@@H]1CN(C)C(=O)c2ccc(NC(=O)Nc3cccc(F)c3)cc2OC[C@@H](C)N(C(C)=O)C[C@H]1C | x | x | x | x | 0 | x
C/C(=N\NC(=O)c1cc2ccccc2cc1O)c1cccs1 | -7 | 1 | 20 | 5 | 0 | 14*
Cc1cc(C)c2c(=O)[nH]c(SCC(=O)c3ccc(C)c(C)c3)nc2n1 | -9 | 7 | 2 | 6 | 44* | -3
Cc1noc(C)c1S(=O)(=O)N(C)C[C@@H]1OCCCC[C@@H](C)Oc2ccc(NC(=O)NC3CCCCC3)cc2C(=O)N([C@@H](C)CO)C[C@@H]1C | x | x | x | x | 0 | x
C[C@@H]1CN([C@H](C)CO)C(=O)c2cc(/C=C/c3ccccc3)cnc2O[C@H]1CN(C)Cc1cncnc1 | x | x | x | x | 0 | x
Cc1ccc(S(=O)(=O)N[C@H]2C=C[C@@H](CC(=O)N3CCN(c4ccccc4)CC3)O[C@@H]2CO)cc1 | x | x | x | x | 0 | x
COc1cccc(S(=O)(=O)N2C[C@@H](O)COC[C@@H]3O[C@@H](CC(=O)N4CCCCC4)CC[C@H]32)c1 | x | x | x | x | -1 | x
COc1ccc(NS(=O)(=O)c2ccc(S(=O)(=O)N3CCOCC3)cc2)cc1 | -5 | -4 | 1 | 5 | 0 | 2
C/C(=N\NC(=O)CC#N)c1ccc(Oc2ccccc2)cc1 | -4 | 2 | -5 | -14 | 44* | -1
COc1ccc(CN(C)C[C@@H]2OCCCC[C@H](C)Oc3ccc(NC(=O)NC4CCCCC4)cc3C(=O)N([C@H](C)CO)C[C@H]2C)cc1 | x | x | x | x | 0 | x
CCCCOc1ccc(Cc2c(COCC)[nH]c(=S)[nH]c2=O)cc1 | -32 | -8 | 22 | 5 | x | 0
COC(=O)c1ccc(COc2ccc(/C=N/Nc3cccc(C(=O)O)c3)cc2)cc1 | -30 | 8 | 0 | 2 | 0 | 1
CC(=O)Nc1ccc2c(c1)C(=O)N(C)[C@@H]1CC[C@H](CC(=O)NCC3CCCCC3)O[C@H]1CO2 | x | x | x | x | 0 | x
c1ccc(-c2nn3c(-c4ccccc4)nnc3o2)cc1 | x | x | x | x | 0 | x
O=C1/C(=C\c2cccc([N+](=O)[O-])c2O)SC(=S)N1Cc1ccccc1 | 17 | -1 | 35 | -2 | 0 | 1
C[C@@H]1CN([C@H](C)CO)C(=O)c2cc(-c3ccccc3F)cnc2O[C@@H]1CN(C)Cc1cccc(C(=O)O)c1 | x | x | x | x | 1 | x
O=C(COc1nncc2ccccc12)Nc1ccc(F)c(F)c1 | -3 | 2 | -2 | 3 | 43* | 1
CCc1ccc(C2C3=C(CCCC3=O)OC3=C2C(=O)CCC3)cc1 | -31 | -2 | -9 | -8 | 43* | -1
O=C(NCc1ccccn1)[C@@H]1[C@@H](CO)[C@@H]2Cn3c(cccc3=O)[C@H]1N2CC1CCCCC1 | x | x | x | x | 0 | x
CN1CCC(=NNC(=O)c2cn(-c3ccccc3)nc2-c2ccccc2)CC1 | -16 | 8 | 12 | -2 | 43* | -3
CC1CCc2nc(NC(=O)Nc3ccc4c(c3)OCO4)sc2C1 (stereo not given) | 1 | -17 | -8 | -10 | 0 | 31*
O=C(O)[C@H]1[C@H](CO)[C@H]2Cn3c(ccc(-c4ccccc4)c3=O)[C@H]2N1CCc1ccccc1 | x | x | x | x | 0 | x
Nc1ccccc1-c1nnc(SCC(=O)Nc2ccccc2OC(F)F)[nH]c1=O | x | x | x | x | 43* | -9
Nc1ccc2c(c1)C(=O)c1ccc(Br)cc1-2 | x | x | x | x | 0 | 26*
CCN1CCN(c2cc(C)c3cc(NC(=S)NCCN(C)C)ccc3n2)CC1 | 49* | 6 | 25 | 1 | 0 | 0
O=C(CSc1nc(O)cc(=O)n1-c1ccccc1)Nc1ccc2c3c(cccc13)CC2 | -12 | -5 | 8 | -5 | 43* | -3
CCOC(=O)Cc1csc(NC(=O)c2sc3nc4ccc(CC)cc4cc3c2N)n1 | -13 | 22 | 25 | 7 | 0 | -1
Nc1ccc(-c2nc3c(Cl)cc(N)cc3[nH]2)cc1 | 20 | -4 | -32 | -8 | x | 10*
COc1ccc(-c2nc(NC(=O)c3ccccc3)sc2-c2ccc([N+](=O)[O-])cc2)cc1 | 3 | -1 | 9 | -12 | 0 | -8
